Reference: PMC7080047 (Medicinal Chemistry Research, 2014)

What was measured:
[1] = system: NO production in chicken macrophages; conditions: ref Sung et al., 1994; cited from earlier work
[2] = system: immune-activated NO production by mouse peritoneal cells; experiment: in vitro nitric oxide; type: cell-based; conditions: for IC50: read-out: NO-inhibitory IC 50, LPS/IFN-γ stimulated mouse peritoneal cells, 24 h; for concentration at which NO-suppressive effects were already apparent: dose-response, Fig. 2
How it was run: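 Peritoneal lavage cells (8 mL saline) pooled from 4–10 female C57BL/6 mice, 8–10 weeks old, seeded at 2 × 10^6 cells/mL in RPMI-1640 with 10% FBS, 37 °C, 5% CO2. Test compound (DMSO stock diluted in medium; DMSO control) added for 24 h with IFN-γ 0.5 ng/mL plus E. coli LPS 0.1 ng/mL, duplicates. Supernatant nitrite measured by Griess reagent at A540 against a nitrite standard curve, expressed as % of control.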

[3] = system: Feline herpes virus; experiment: antiviral activity, Feline herpes virus in CRFK cells; type: cell-based; conditions: read-out: antiviral EC50
[4] = system: viruses such as members of the Herpes, Picorna, and Pox groups; conditions: ref Marcialis et al., 1973, 1974, La Colla et al., 1975; cited from earlier work
[5] = system: respiratory syncytial virus (RSV); experiment: antiviral activity, respiratory syncytial virus in HeLa cells; type: cell-based; conditions: human respiratory syncytial virus, read-out: antiviral EC50
[6] = system: HIV-2; experiment: antiviral activity, HIV-2 in CEM cells; type: cell-based; conditions: Human immunodeficiency virus 2, CCRF-CEM, read-out: antiviral EC50
[7] = system: HIV-1; experiment: antiviral activity, HIV-1 in CEM cells; type: cell-based; conditions: Human immunodeficiency virus 1, CCRF-CEM, read-out: antiviral EC50
[8] = system: Punta Toro virus; experiment: antiviral activity, Punta Toro virus in MDCK cells; type: cell-based; conditions: read-out: antiviral EC50
[9] = system: HSV-2; experiment: antiviral activity, HSV-2 in HeLa cells; type: cell-based; conditions: Human alphaherpesvirus 2, HeLa, read-out: antiviral EC50
[10] = system: Parainfluenza 3-virus; experiment: antiviral activity, Parainfluenza 3-virus in MDCK cells; type: cell-based; conditions: read-out: antiviral EC50
[11] = system: Reovirus-1; experiment: antiviral activity, Reovirus-1 in MDCK cells; type: cell-based; conditions: read-out: antiviral EC50
[12] = system: vesicular stomatitis virus (VSV); experiment: microbe, parasite or virus in culture; type: cell-based; conditions: HeLa, read-out: antiviral EC50
[13] = system: vaccinia virus; experiment: antiviral activity, vaccinia virus in HeLa cells; type: cell-based; conditions: Orthopoxvirus vaccinia, read-out: antiviral EC50
[14] = system: HSV-1; experiment: antiviral activity, HSV-1 in HeLa cells; type: cell-based; conditions: Human alphaherpesvirus 1, HeLa, read-out: antiviral EC50

In the case of Nc1cc(O)nc(N)n1 [2,4-diamino-6-hydroxypyrimidine], the “effect on NO production (in words)” value [1] is listed as “suppresses NO production”.

Compound “N-(3-aminomethyl)-benzylacetamide [1,400 W, reference compound]” has an IC50 [2] of 3.87 µM.

For Nc1nc(Cl)cc(Cl)n1 [Compound B1, 2-amino-4,6-dichloropyrimidine], the EC50 [3] is listed as over 100 µg/mL, the “concentration required for antiviral activities described in the literature” value [4] is listed as about 100 µg/mL and the EC50 [5] is listed as over 100 µg/mL. For the same compound, the EC50 [6] was over 100 µg/mL, the EC50 [7] was over 100 µg/mL and the EC50 [8] was over 100 µg/mL. The EC50 [9] was over 100 µg/mL, the EC50 [10] was over 100 µg/mL and the EC50 [11] was over 100 µg/mL. For the same compound, the EC50 [12] was over 100 µg/mL, the EC50 [13] was over 100 µg/mL and the EC50 [14] was over 100 µg/mL.

In the case of Nc1nc(Cl)c(F)c(Cl)n1 [Compound B12, 5-fluoro-2-amino-4,6-dichloropyrimidine], the “concentration at which NO-suppressive effects were already apparent” value [2] is reported as 2.5 µM and the “effect on immune-activated NO production (in words)” value ([2]; mouse peritoneal cells) is reported as “nearly completely suppressed the production of NO”.

N=C(N)NN [Aminoguanidine, aminoguanidine, reference compound] showed an IC50 [2] of 77.8 µM.

In the case of C#CCc1c(Cl)nc(N)nc1Cl [Compound B6, 4,6-Dichloro-5-(prop-2-yn-1-yl)pyrimidin-2-amine], the “concentration at which NO-suppressive effects were already apparent” value [2] is reported as 2.5 µM.
